Experimental data reported in ChEMBL document CHEMBL3124905, “Isothiocoumarin-3-carboxylic acid derivatives: synthesis, anticancer and antitrypanosomal activity evaluation” (Eur J Med Chem, 2014).
Active and inactive are the calls of the source. The rule behind the calls is not given here.

Assays:
Assay type in all cases: functional
SK-MEL-5 = test: Growth inhibition of human SK-MEL-5 cells after 48 hrs by SRB assay
In short: (§1)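 NCI five-dose assay against the ~60-cell-line panel (nine cancer types). Tenfold dilutions from 10−4 to 10−8 M were used with continuous 48-h exposure and SRB absorbance readout. Percent growth was computed from time-zero, control and treated absorbances. GI50 is the concentration giving 50% lower net protein increase than controls. Values not reached are reported as beyond the tested range.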

EKVX = test: Growth inhibition of human EKVX cells after 48 hrs by SRB assay; in short: as §1
OVCAR-8 = test: Growth inhibition of human OVCAR8 cells after 48 hrs by SRB assay; in short: as §1
MDA-MB-435 = test: Growth inhibition of human MDA-MB-435 cells after 48 hrs by SRB assay; in short: as §1
SR = test: Growth inhibition of human SR cells after 48 hrs by SRB assay
In short: (§2)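 NCI ~60-cell-line five-dose screen. Cells were preincubated 24-48 h, then given compound at 10-fold dilutions from 10^-4 to 10^-8 M with 48 h continuous exposure. SRB protein stain was read by absorbance at time zero, in untreated control and with drug. GI50 was derived from [(Ti-Tz)/(C-Tz)]x100=50, TGI from Ti=Tz, and LC50 from [(Ti-Tz)/Tz]x100=-50.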

MDA-MB-231 = test: Growth inhibition of human MDA-MB-231/ATCC cells after 48 hrs by SRB assay; in short: as §1
A549 = test: Growth inhibition of human A549/ATCC cells after 48 hrs by SRB assay; in short: as §1
PC-3 = test: Growth inhibition of human PC3 cells after 48 hrs by SRB assay; in short: as §1
RXF 393 = test: Growth inhibition of human RXF393 cells after 48 hrs by SRB assay; in short: as §1
OVCAR-3 = test: Growth inhibition of human OVCAR3 cells after 48 hrs by SRB assay; in short: as §1
OVCAR-5 = test: Growth inhibition of human OVCAR5 cells after 48 hrs by SRB assay; in short: as §1
HOP-62 = test: Growth inhibition of human HOP62 cells after 48 hrs by SRB assay; in short: as §1
HOP-92 = test: Growth inhibition of human HOP92 cells after 48 hrs by SRB assay; in short: as §1
HOP69 = test: Growth inhibition of human […] cells after 48 hrs by SRB assay; in short: as §1
CCRF-CEM = test: Growth inhibition of human CCRF-CEM cells after 48 hrs by SRB assay; in short: as §1
HCT-116 = test: Growth inhibition of human HCT116 cells after 48 hrs by SRB assay; in short: as §1
NCI-H322M = test: Growth inhibition of human NCI-H322M cells after 48 hrs by SRB assay; in short: as §1
[1] = test system: Trypanosoma brucei brucei; test: Antitrypanosomal activity against bloodstream form of Trypanosoma brucei brucei strain 90-13 assessed as inhibition of parasite growth at 10 ug/ml after 72 hrs by resazurin reduction test; settings: strain 90-13, 72 h
In short: (§3)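 Trypanosoma brucei brucei 90-13 bloodstream forms, grown in HMI9 with 10% FCS at 37 °C under 5% CO2. Log-phase parasites were seeded at 10^5 cells/mL with or without inhibitor, with stocks prepared in DMSO. After 72 h, resazurin was added and fluorescence was read at 530/590 nm after a further 4 h. Percent growth inhibition was calculated versus drug-free parasites, with DMSO as control.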

SF-539 = test: Growth inhibition of human SF539 cells after 48 hrs by SRB assay; in short: as §1
CAKI-1 = test: Growth inhibition of human CAKI-1 cells after 48 hrs by SRB assay; in short: as §1
HCC 2998 = test: Growth inhibition of human HCC2998 cells after 48 hrs by SRB assay; in short: as §1
BT-549 = test: Growth inhibition of human BT549 cells after 48 hrs by SRB assay; in short: as §1
UO-31 = test: Growth inhibition of human UO31 cells after 48 hrs by SRB assay; in short: as §2
NCI-H522 = test: Growth inhibition of human NCI-H522 cells after 48 hrs by SRB assay; in short: as §1
UACC-257 = test: Growth inhibition of human UACC257 cells after 48 hrs by SRB assay; in short: as §2
ACHN = test: Growth inhibition of human ACHN cells after 48 hrs by SRB assay; in short: as §1
SNB- = test: Growth inhibition of human SNB cells after 48 hrs by SRB assay; in short: as §1
SF-295 = test: Growth inhibition of human SF295 cells after 48 hrs by SRB assay; in short: as §1
UACC-62 = test: Growth inhibition of human UACC62 cells after 48 hrs by SRB assay; in short: as §2
Malme-3M = test: Growth inhibition of human MALME-3M cells after 48 hrs by SRB assay; in short: as §1
786-0 [2] = test: Growth inhibition of human 786-O cells after 48 hrs by SRB assay; in short: as §1
TK-10 = test: Growth inhibition of human TK10 cells after 48 hrs by SRB assay; in short: as §2
M14 = test: Growth inhibition of human M14 cells after 48 hrs by SRB assay; in short: as §1
NCI-H23 = test: Growth inhibition of human NCI-H23 cells after 48 hrs by SRB assay; in short: as §1
[3] = test system: Trypanosoma brucei brucei; test: Antitrypanosomal activity against bloodstream form of Trypanosoma brucei brucei strain 90-13 assessed as inhibition of parasite growth at 1 ug/ml after 72 hrs by resazurin reduction test; settings: strain 90-13, 72 h; in short: as §3
KM12 = test: Growth inhibition of human KM12 cells after 48 hrs by SRB assay; in short: as §1
NCI-H460 = test: Growth inhibition of human NCI-H460 cells after 48 hrs by SRB assay; in short: as §1
U-251 = test: Growth inhibition of human U251 cells after 48 hrs by SRB assay; in short: as §2
Hs-578T = test: Growth inhibition of human Hs 578T cells after 48 hrs by SRB assay; in short: as §1
NCI/ADR-RES = test: Growth inhibition of human NCI/ADR-RES cells after 48 hrs by SRB assay; in short: as §1
LOX IMVI = test: Growth inhibition of human LOXIMVI cells after 48 hrs by SRB assay; in short: as §1
RPMI18226 = test: Growth inhibition of human […] cells after 48 hrs by SRB assay; in short: as §1
SNB-75 = test: Growth inhibition of human SNB75 cells after 48 hrs by SRB assay; in short: as §1
786-0 [4] = test: Growth inhibition of human 786-0 cells after 48 hrs by SRB assay; in short: as §1
MOLT-4 = test: Growth inhibition of human MOLT4 cells after 48 hrs by SRB assay; in short: as §1
OVCAR-4 = test: Growth inhibition of human OVCAR4 cells after 48 hrs by SRB assay; in short: as §1

## O=C(Nc1nc(-c2ccccc2)cs1)c1cc2ccccc2c(=O)s1
SK-MEL-5
  pGI50: inactive
  pTGI: inactive
EKVX
  pGI50: inactive
  pTGI: inactive
OVCAR-8
  pGI50: inactive
  pTGI: inactive
MDA-MB-435
  pGI50: inactive
  pTGI: inactive
SR
  pGI50: inactive
  pTGI: inactive
MDA-MB-231
  pGI50: inactive
  pTGI: inactive
A549
  pGI50: inactive
  pTGI: inactive
PC-3
  pGI50: inactive
  pTGI: inactive
RXF 393
  pGI50: inactive
  pTGI: inactive
OVCAR-3
  pGI50: inactive
  pTGI: inactive
OVCAR-5
  pGI50: inactive
  pTGI: inactive
HOP-62
  pGI50: inactive
  pTGI: inactive
HOP-92
  pGI50: inactive
  pTGI: inactive
HOP69
  pGI50: inactive
  pTGI: inactive
CCRF-CEM
  pGI50: inactive
  pTGI: inactive
HCT-116
  pGI50: inactive
  pTGI: inactive
NCI-H322M
  pGI50: inactive
  pTGI: inactive
[1]
  inhibition at 10 µg/mL: 7.36%
SF-539
  pGI50: inactive
  pTGI: inactive
CAKI-1
  pGI50: inactive
  pTGI: inactive
HCC 2998
  pGI50: inactive
  pTGI: inactive
BT-549
  pGI50: inactive
  pTGI: inactive
UO-31
  pGI50: inactive
  pTGI: inactive
NCI-H522
  pGI50: inactive
  pTGI: inactive
UACC-257
  pGI50: inactive
  pTGI: inactive
ACHN
  pGI50: inactive
  pTGI: inactive
SNB-
  pGI50: inactive
  pTGI: inactive
SF-295
  pGI50: inactive
  pTGI: inactive
UACC-62
  pGI50: inactive
  pTGI: inactive
Malme-3M
  pGI50: inactive
  pTGI: inactive
786-0 [2]
  pGI50: inactive
  pTGI: inactive
TK-10
  pGI50: inactive
  pTGI: inactive
M14
  pGI50: inactive
  pTGI: inactive
NCI-H23
  pGI50: inactive
  pTGI: inactive
[3]
  inhibition at 1 µg/mL: 44.2%
KM12
  pGI50: inactive
  pTGI: inactive
NCI-H460
  pGI50: inactive
  pTGI: inactive
U-251
  pGI50: inactive
  pTGI: inactive
Hs-578T
  pGI50: inactive
  pTGI: inactive
NCI/ADR-RES
  pGI50: inactive
  pTGI: inactive
LOX IMVI
  pGI50: inactive
  pTGI: inactive
RPMI18226
  pGI50: inactive
  pTGI: inactive
SNB-75
  pGI50: inactive
  pTGI: inactive
786-0 [4]
  pGI50: inactive
  pTGI: inactive
MOLT-4
  pGI50: inactive
  pTGI: inactive
OVCAR-4
  pGI50: inactive
  pTGI: inactive
